Measurements taken from ChEMBL document CHEMBL1141523, “A new Heck reaction modification using ketone Mannich bases as enone precursors: parallel synthesis of anti-leishmanial chalcones” (Bioorg Med Chem Lett, 2008).

How the values were obtained:
[1] = tested on: THP-1; assay: Cytotoxicity against human THP1 cells at 1 uM after 48 hrs by Alamar Blue assay; assay type: cell-based; details: thp-1, 48 h
Summary of the method: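 THP-1 macrophages in complete RPMI-1640 (8 × 10^5 cells/ml) were added to an equal volume of compound, stated as 2 µM in complete medium with 1% DMSO. Triplicate wells were incubated 48 h at 37 °C in 5% CO2. AlamarBlue was then added for 3 h and fluorescence was read. Medium with and without DMSO served as 0% inhibition controls.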

[2] = tested on: Leishmania donovani; assay: Antileishmanial activity against axenic Leishmania donovani amastigotes by Alamar Blue assay; assay type: functional, organism-based
Summary of the method: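 Dose-response GI50 (50% growth inhibition) was run on axenic L. donovani amastigotes (5.0 × 10^5 cells/ml) mixed 1:1 with compound at twice the final concentration in amastigote medium with 1% DMSO. Incubation was 24 h at 37 °C in 5% CO2, plus 24 h with alamarBlue, then fluorescence at 544/590 nm. Medium ± DMSO was taken as 0% inhibition. Triplicate wells were used, with duplicate or single experiments ± standard error.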

[3] = tested on: Leishmania donovani; assay: Antileishmanial activity against axenic Leishmania donovani amastigotes at 15 uM by Alamar Blue assay; assay type: functional
Summary of the method: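 L. donovani axenic amastigotes (5.0 × 10^5 cells/ml) were added to an equal volume of compound made up at twice the final concentration in complete amastigote medium with 1% DMSO, giving a 15 µM single-concentration screen. Plates were incubated 24 h at 37 °C in 5% CO2, then alamarBlue was added for 24 h more. Fluorescence was read at ex 544 nm, em 590 nm. Medium ± DMSO served as 0% inhibition, with triplicate wells.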

[4] = tested on: Leishmania donovani; assay: Antileishmanial activity against axenic Leishmania donovani amastigotes at 1 uM by Alamar Blue assay; assay type: functional

Row | SMILES | Activity [1] | GI50 [2] | inhibition at 15 µM [3] | inhibition at 1 µM [4] | IC50 ([2]; in the assay text read “by tetrazolium dye-based assay” for “by Alamar Blue assay”)
1 | O=C(/C=C/c1ccc(NC(=O)c2ccccc2)cc1)c1cccnc1 | 0% | 2.5 µM | 98.7% | – | –
2 | C[C@@H]1[C@H](O)[C@@H](C)/C=C/C=C/C=C/C=C/C=C/C=C/C=C/[C@H](O[C@@H]2O[C@H](C)[C@@H](O)[C@H](N)[C@@H]2O)C[C@@H]2O[C@](O)(C[C@@H](O)C[C@@H](O)[C@H](O)CC[C@@H](O)C[C@@H](O)CC(=O)O[C@H]1C)C[C@H](O)[C@H]2C(=O)O [AMPHOTERICIN B] | – | – | 99% | > 90% | –
3 | COc1ccc(C(=O)/C=C/c2cccc3ccccc23)cc1 | – | – | 51% | – | > 200 µM
4 | O=C(/C=C/c1ccc(NC(=O)c2ccccc2)cc1)c1ccccc1 | 37% | 7.6 µM | 91.6% | – | –
5 | O=C(/C=C/c1ccc(Oc2ccccc2)nc1)c1ccccc1 | – | – | 63.7% | – | –
6 | O=C(/C=C/c1ccc(NC(=O)c2ccccc2)cc1)c1ccc(Cl)cc1 | – | – | 59.8% | – | –
7 | O=C(Nc1ccc(/C=C/C(=O)c2cccs2)cc1)c1ccccc1 | 6% | 5.5 µM | 95.3% | – | –
8 | COc1ccc(C(=O)/C=C/c2ccc(NC(=O)c3ccccc3)cc2)cc1 | – | – | 2.1% | – | –
9 | O=C(Nc1ccc(/C=C/C(=O)c2ccco2)cc1)c1ccccc1 | 0% | 6 µM | 92.4% | – | –
10 | COc1ccc(C(=O)/C=C/c2ccc(Oc3ccccc3)nc2)cc1 | – | – | 42% | – | –
11 | CC(=O)c1ccc(/C=C/C(=O)c2ccccc2)cc1 | 45.7% | 5.6 µM | 93.6% | – | –
12 | COc1ccc(C(=O)/C=C/c2ccc(NC(C)=O)cc2)cc1 | – | – | 54.7% | – | –
